Results published in ChEMBL document CHEMBL3297658, “Potent fluorinated agelastatin analogues for chronic lymphocytic leukemia: design, synthesis, and pharmacokinetic studies” (J Med Chem, 2014).
Values after ≈ are worked out from the molar mass of the structure shown.

Key:
[1] = Antitumor activity against CLL1 cells isolated from CLL patient assessed as cell viability after 48 hrs by FACS analysis; format: functional, cell-based; settings: Homo sapiens
Summary of the method: (§1)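 Primary CLL patient cells or JVM-2 line cultured 48 h (37 °C, 5% CO2) in RPMI + 10% FBS with graded compound. Stained 30 min at 37 °C with 40 nM DiOC6 and 10 μg/mL PI, then flow cytometry (525 nm DiOC6, 600 nm PI). Viability = % DiOC6+/PI− relative to untreated or vehicle control. EC50 and SE fitted from dose–response curves.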

[2] = Antitumor activity against CLL2 cells isolated from CLL patient assessed as cell viability after 48 hrs by FACS analysis; format: functional, cell-based, Homo sapiens; summary of the method: as §1
[3] = Antitumor activity against human JVM2 cells assessed as cell viability after 48 hrs by FACS analysis; format: functional, cell-based; settings: JVM-2, 48 h; summary of the method: as §1
HeLa = test: Antitumor activity against human HeLa cells assessed as cell viability by MTT assay; format: functional, cell-based
Summary of the method: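 Adherent HeLa cells exposed to compound, then medium replaced with 0.5 mg/mL MTT in phenol-red-free RPMI and incubated overnight at 37 °C. Lysed with 15% SDS/0.015 M HCl and OD read at 570 nm once formazan dissolved. EC50 and SE derived from dose–response curves.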

[4] = Antitumor activity against CLL3 cells isolated from CLL patient assessed as cell viability after 48 hrs by FACS analysis; format: functional, cell-based; settings: Homo sapiens; summary of the method: as §1
[5] = Antitumor activity against CLL4 cells isolated from CLL patient assessed as cell viability after 48 hrs by FACS analysis; format: functional, cell-based; settings: Homo sapiens; summary of the method: as §1
[6] = Antitumor activity against CLL5 cells isolated from CLL patient assessed as cell viability after 48 hrs by FACS analysis; format: functional, cell-based; settings: Homo sapiens; summary of the method: as §1
[7] = Antitumor activity against CLL6 cells isolated from CLL patient assessed as cell viability after 48 hrs by FACS analysis; format: functional, cell-based; settings: Homo sapiens, CLL6, 48 h; summary of the method: as §1
[8] = AUC in BALB/c mouse plasma at 2.5 mg/kg, iv administered as single dose by LC/MS analysis; format: ADME, organism-based; parameters: dose 2.5 mg/kg, route intravenous
Summary of the method: (§2)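 Female BALB/c mice given a single 2.5 mg/kg dose intravenously (IP arm run in parallel). Plasma concentration–time course followed by LCMS. AUC, Cmax, Tmax and t1/2 calculated from the curves.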

[9] = Cmax in BALB/c mouse plasma at 2.5 mg/kg, iv administered as single dose by LC/MS analysis; format: ADME, organism-based; parameters: dose 2.5 mg/kg, route intravenous; summary of the method: as §2
[10] = Tmax in BALB/c mouse plasma at 2.5 mg/kg, iv administered as single dose by LC/MS analysis; format: ADME, organism-based; parameters: dose 2.5 mg/kg, route intravenous; summary of the method: as §2
[11] = Half life in BALB/c mouse plasma at 2.5 mg/kg, iv administered as single dose by LC/MS analysis; format: ADME, organism-based; parameters: dose 2.5 mg/kg, route intravenous; summary of the method: as §2
[12] = AUC in BALB/c mouse plasma at 2.5 mg/kg, ip administered as single dose by LC/MS analysis; format: ADME, organism-based; parameters: dose 2.5 mg/kg, route intraperitoneal
Summary of the method: (§3)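 Female BALB/c mice dosed at 6 weeks of age with a single intraperitoneal dose of 2.5 or 5.0 mg/kg, n = 4. Tail-vein blood taken at set times and stored at -80 °C. Samples precipitated with CH3CN, spun at 3000g for 10 min, concentrated, reconstituted in 1:1 CH3CN/H2O and quantified by LCMS. PK parameters derived from the concentration–time curves.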

[13] = Cmax in BALB/c mouse plasma at 2.5 mg/kg, ip administered as single dose by LC/MS analysis; format: ADME, organism-based; parameters: dose 2.5 mg/kg, route intraperitoneal; summary of the method: as §3
[14] = Tmax in BALB/c mouse plasma at 2.5 mg/kg, ip administered as single dose by LC/MS analysis; format: ADME, organism-based; parameters: dose 2.5 mg/kg, route intraperitoneal; summary of the method: as §3
Mus musculus = test: Half life in BALB/c mouse plasma at 2.5 mg/kg, ip administered as single dose by LC/MS analysis; format: ADME, organism-based; parameters: dose 2.5 mg/kg, route intraperitoneal; settings: in vivo; summary of the method: as §3
[15] = AUC in BALB/c mouse plasma at 5 mg/kg, ip administered as single dose by LC/MS analysis; format: ADME, organism-based; parameters: dose 5 mg/kg, route intraperitoneal; summary of the method: as §3
[16] = Cmax in BALB/c mouse plasma at 5 mg/kg, ip administered as single dose by LC/MS analysis; format: ADME, organism-based; parameters: dose 5 mg/kg, route intraperitoneal; summary of the method: as §3
[17] = Tmax in BALB/c mouse plasma at 5 mg/kg, ip administered as single dose by LC/MS analysis; format: ADME, organism-based; parameters: dose 5 mg/kg, route intraperitoneal; summary of the method: as §3
[18] = Half life in BALB/c mouse plasma at 5 mg/kg, ip administered as single dose by LC/MS analysis; format: ADME, organism-based; parameters: dose 5 mg/kg, route intraperitoneal; summary of the method: as §3
Liver microsome = test: Metabolic stability in human liver microsomes at 100 uM measured after 1 hr by LC/MS analysis in presence of 1 mM NADPH; format: ADME
Summary of the method: (§4)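 Microsomes (final protein 5 mg/mL, mouse or human) in 0.1 M sodium phosphate pH 7.4 with compound at 100 μM final (DMSO <1%). Preincubated 5 min at 37 °C, started with NADPH (1 mM final), run 60 min at 37 °C with agitation. Stopped with MeOH and centrifuged; supernatant analysed by LCMS. Controls: zero time, no NADPH, heat-inactivated microsomes, and 7-ethoxycoumarin as CYP substrate.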

Liver [19] = test: Metabolic stability in mouse liver microsomes at 100 uM measured after 1 hr by LC/MS analysis in presence of 1 mM NADPH; format: ADME; summary of the method: as §4
Liver [20] = test: Metabolic stability in mouse liver microsomes containing glucuronidase; format: ADME
Liver [21] = test: Metabolic stability in human liver S9 fraction containing glucuronidase; format: ADME, subcellular
KB = test: Cytotoxicity against human KB cells; format: functional, cell-based
[22] = Cytotoxicity against human CLL cells; format: functional, cell-based
Summary of the method: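 Primary patient CLL cells cultured 48 h (37 °C, 5% CO2) in RPMI with 10% FBS and test compound. Viability taken as the DiOC6+/PI− fraction relative to untreated or vehicle control. EC50 with SE from dose–response curves.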

Plasma = test: Protein binding in BALB/c mouse plasma at 50 uM after 1 to 24 hrs by LC-MS method; format: ADME, cell-free
Summary of the method: (§5)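 Compound added to pooled female BALB/c mouse plasma or serum, or to human AB serum, at 50 μM final (1% DMSO) and incubated at 37 °C with gentle agitation. Aliquots taken at 0, 0.5, 1, 2, 8, 18 and 24 h, proteins precipitated with CH3CN, spun at 3000g for 10 min, supernatant analysed by LCMS. Run in triplicate.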

Serum [23] = test: Protein binding in BALB/c mouse serum at 50 uM after 1 to 24 hrs by LC-MS method; format: ADME; summary of the method: as §5
Serum [24] = test: Protein binding in human AB serum at 50 uM after 1 to 24 hrs by LC-MS method; format: ADME; summary of the method: as §5
[25] = Drug recovery in BALB/c mouse plasma at 50 uM after 24 hrs by LC-MS method; format: ADME, cell-free; settings: read-out: Drug recovery; summary of the method: as §5
[26] = Drug recovery in BALB/c mouse serum at 50 uM after 24 hrs by LC-MS method; format: ADME, cell-free; settings: read-out: Drug recovery; summary of the method: as §5
[27] = Drug recovery in human AB serum at 50 uM after 24 hrs by LC-MS method; format: ADME, cell-free; settings: read-out: Drug recovery; summary of the method: as §5

CN1C(=O)N[C@@]2(O)[C@@H]3NC(=O)c4ccc(Br)n4[C@@H]3C[C@@]12O
EC50 [1]: 84.6 µM | EC50 ([2]; Homo sapiens, CLL2, 48 h): 10 µM | EC50 [3]: 4.07 µM | EC50 (HeLa): 7.63 µM

CN1C(=O)N[C@H]2[C@@H]3NC(=O)c4ccc(Br)n4[C@@H]3C[C@]21O (stereo in doubt; 1a) [AGELASTATIN A]
EC50 [1]: 0.31 µM | EC50 ([2]; cll2): 0.16 µM | EC50 [3]: 0.28 µM | EC50 (HeLa): 0.11 µM | EC50 [4]: 0.24 µM | EC50 [5]: 0.37 µM | EC50 [6]: 0.29 µM | EC50 [7]: 1.15 µM | AUC [8]: 1740 nM·h | Cmax [9]: 4.5 µM | Tmax [10]: 2 min | half-life [11]: 4 min | AUC [12]: 2950 nM·h | Cmax [13]: 1.28 µM | Tmax [14]: 30 min | t1/2 (Mus musculus): 60 min | AUC [15]: 4290 nM·h | Cmax [16]: 2.3 µM | Tmax [17]: 30 min | half-life [18]: 60 min | Stability (Liver microsome): Stable | Stability (Liver [19]): Stable | Stability (Liver [20]): Stable | Stability (Liver [21]): Stable | IC50 (KB): 0.5 mg/L (≈ 1.47 µM) | IC50 [22]: 0.06 µM | PPB (Plasma): Not Active | PB (Serum [23]): Not Active | PB (Serum [24]): Not Active | remaining at 24 h, 50 µM [25]: 65% | remaining at 24 h, 50 µM [26]: 65% | remaining at 24 h, 50 µM [27]: 65%

CN1C(=O)N[C@H]2[C@@H]3NC(=O)c4ccc(Br)n4[C@@H]3C[C@]21O (stereo in doubt; 3) [AGELASTATIN A]
EC50 ([2]; cll2): > 1 µM

O=C1N[C@H]2[C@@H]3NC(=O)c4ccc(Br)n4[C@@H]3C[C@@]2(O)N1 [AGELASTATIN D]
EC50 [1]: 91.1 µM | EC50 ([2]; Homo sapiens, CLL2, 48 h): 29 µM | EC50 [3]: 13.2 µM

CCOc1ccc2ccc(=O)oc2c1 [ETHOXYCOUMARIN]
Stability (Liver microsome): Unstable | Stability (Liver [19]): Unstable

Nc1nc(F)nc2c1ncn2[C@@H]1O[C@H](CO)[C@@H](O)[C@@H]1O [FLUDARABINE]
EC50 [1]: 17.1 µM | EC50 ([2]; Homo sapiens, CLL2, 48 h): 2.66 µM | EC50 [3]: 10.4 µM | EC50 (HeLa): 16 µM | EC50 [4]: 0.35 µM | EC50 [5]: 0.64 µM | EC50 [6]: 0.16 µM | EC50 [7]: 1.6 µM
